Assay [1] addresses T1, Falcipain 2 (Plasmodium falciparum, UniProt Q9N6S8).
T1 sequence (Q9N6S8 whole entry): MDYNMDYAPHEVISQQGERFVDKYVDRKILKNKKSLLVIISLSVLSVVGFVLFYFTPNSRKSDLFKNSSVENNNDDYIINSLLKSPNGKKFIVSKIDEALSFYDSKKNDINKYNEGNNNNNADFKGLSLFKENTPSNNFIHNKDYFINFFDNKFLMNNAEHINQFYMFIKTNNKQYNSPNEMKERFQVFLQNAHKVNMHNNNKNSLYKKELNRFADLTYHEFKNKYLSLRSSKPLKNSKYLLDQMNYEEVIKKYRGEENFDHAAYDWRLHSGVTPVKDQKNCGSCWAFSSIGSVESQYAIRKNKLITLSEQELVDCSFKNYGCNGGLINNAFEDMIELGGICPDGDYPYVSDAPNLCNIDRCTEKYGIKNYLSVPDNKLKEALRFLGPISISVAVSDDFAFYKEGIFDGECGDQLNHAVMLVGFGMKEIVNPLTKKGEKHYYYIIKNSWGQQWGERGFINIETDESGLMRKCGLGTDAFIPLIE
Nature of the assay: Inhibition of Plasmodium falciparum recombinant falcipain-2. The procedure, abridged:
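Recombinant enzyme (~1 nM) preincubated 30 min at room temperature with inhibitor dilutions (from 100× DMSO stocks) in 100 mM sodium acetate pH 5.5, 10 mM dithiothreitol; benzyloxycarbonyl peptide fluorogenic substrate then added, fluorescence followed continuously 30 min at room temperature. IC50 from activity versus inhibitor concentration plots.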

Assay [2] deals with Plasmodium falciparum. The experiment in a line: Antiparasitic activity against Plasmodium falciparum W2. The class given is functional, organism-based. The procedure, abridged: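 W2 (chloroquine-resistant) P. falciparum cultured at 1% parasitaemia, 2% haematocrit. Inhibitors from 10 mM DMSO stocks added to 20 μM final, then serially diluted to 10 μM, 2 μM, 0.4 μM, 80, 16 and 3.2 nM, in duplicate plates. Cultures kept 2 days at 37 °C, washed and fixed in 1% formaldehyde/PBS. Parasitaemia read by flow cytometry with YOYO-1 DNA stain.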

With `NC(=S)N/N=C/c1ccc(O)c(CN2CCCCC2)c1O`, the figures for the IC50 in assay [1] and in assay [2] were 3.8 µM and above 10 µM, respectively.
The matching figures for `CN1CCN(Cc2c(O)ccc(/C=N/NC(N)=S)c2O)CC1`: 18.2 µM and above 10 µM.
Consider `CN1CCN(Cc2c(O)ccc(C=O)c2O)CC1`, for which the half-inhibitory concentration (IC50) was above 20 µM in assay [1] and above 10 µM in assay [2].
`O=C(NCCNc1ccnc2cc(Cl)ccc12)N/N=C/c1ccc(O)c(CN2CCN(c3ccnc4cc(Cl)ccc34)CC2)c1O`: the IC50 came out at 3.16 µM in assay [1] and 0.077 µM in assay [2].
For `O=C(NCCNc1ccnc2cc(Cl)ccc12)N/N=C/c1ccc(O)c(CN2CCCC2)c1O`, in that order: 0.72 µM and 1.07 µM.
The matching figures for `O=Cc1ccc(O)c(CN2CCCCC2)c1O`: above 20 µM and above 10 µM.
As to `NC(=S)N/N=C/c1ccc(O)c(CN2CCN(c3ccnc4cc(Cl)ccc34)CC2)c1O`, the IC50 was determined as 2.25 µM in assay [1] and 3.75 µM in assay [2].
The matching figures for `NC(=S)N/N=C/c1ccc(O)c(CN2CCCC2)c1O`: 5.85 µM and above 10 µM.
Regarding `NC(=S)N/N=C/c1ccc(O)c(CN2CCOCC2)c1O`, the results for the IC50 in assay [1] and in assay [2] were above 20 µM and above 10 µM, respectively.
For the compound `CCN(CC)Cc1c(O)ccc(/C=N/NC(=O)NCCNc2ccnc3cc(Cl)ccc23)c1O`, the figures for the IC50 in assay [1] and in assay [2] were 2.6 µM and 0.44 µM, respectively.
Consider `O=Cc1ccc(O)c(CN2CCN(c3ccnc4cc(Cl)ccc34)CC2)c1O`, for which the half-inhibitory concentration (IC50) in assay [1] is above 20 µM; in assay [2] it was 1.07 µM.
In the case of `O=Cc1ccc(O)c(CN2CCCC2)c1O`, the half-maximal inhibitory concentration (IC50) was above 20 µM in assay [1] and above 10 µM in assay [2].
For `CCN(CC)Cc1c(O)ccc(C=O)c1O`, in that order: above 20 µM and above 10 µM.
With `NC(=O)N/N=C/c1ccc(O)c(CN2CCN(c3ccnc4cc(Cl)ccc34)CC2)c1O`, the 50% inhibitory concentration (IC50) is above 20 µM in assay [1] and 0.25 µM in assay [2].
For `CN1CCN(Cc2c(O)ccc(/C=N/NC(=O)NCCNc3ccnc4cc(Cl)ccc34)c2O)CC1`, in that order: above 20 µM and 0.38 µM.
The matching figures for `CCN(CC)Cc1c(O)ccc(/C=N/NC(N)=S)c1O`: 11.1 µM and above 10 µM.
Turning to `O=Cc1ccc(O)c(CN2CCOCC2)c1O`, the IC50 in assay [1] is above 20 µM; in assay [2], above 10 µM.
As to `O=C(NCCNc1ccnc2cc(Cl)ccc12)N/N=C/c1ccc(O)c(CN2CCCCC2)c1O`, the results for the half-inhibitory concentration (IC50) in assay [1] and in assay [2] were 0.63 µM and 0.27 µM, respectively.
The matching figures for `O=C(NCCNc1ccnc2cc(Cl)ccc12)N/N=C/c1ccc(O)c(CN2CCOCC2)c1O`: above 20 µM and 0.11 µM.

As usually defined, the IC50 is the concentration needed to halve the response being measured.

The values are drawn from ChEMBL document CHEMBL1144511, “Synthesis and biological evaluation of phenolic Mannich bases of benzaldehyde and (thio)semicarbazone derivatives against the cysteine protease falcipain-2 and a chloroquine resistant strain of Plasmodium falciparum” (Bioorg Med Chem, 2007).
